Results from ChEMBL document CHEMBL4359889 (Eur J Med Chem, 2019).

How the values were obtained:
NCI-H441 = test: Cytotoxicity in human H441 cells incubated for 72 hrs by alamar blue reagent based assay; format: cell-based
Method in brief: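 Cells seeded at 8,000 per well in RPMI-1640 with 10% FBS, dosed next day across a concentration range for 72 h. Alamar Blue (1:10, in phenol red-free RPMI with 10% FBS) added for 4 h, fluorescence read at ex 530/em 580 nm. IC50 from curve fit; triplicate in three independent sets, mean ± SD.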

NCI-H2228 = test: Cytotoxicity in human NCI-H2228 cells harboring EML4-fused ALK variant 3 incubated for 72 hrs by alamar blue reagent based assay; format: functional, cell-based; conditions: NCI-H2228, 72 h
[1] = Biodistribution in nude mouse assessed as accumulation in brain tissue at 100 uCi, iv measured for 60 mins by PET imaging analysis; format: ADME, organism-based; conditions: in vivo, 1 h
Method in brief: (§1)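 Dynamic PET 0–10 min after injection under anesthesia, then 10-min static scans at 30 and 60 min. Regions of interest drawn on decay-corrected whole-body coronal images and converted to %ID/cc. Mean ± SD.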

[2] = Drug uptake in human NCI-H2228 cells harboring EML4-fused ALK variant 3 at 1 uCi incubated for 30 mins by radioactivity-based assay; format: ADME, cell-based; conditions: nci-h2228, 0.5 h
Method in brief: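 H2228 cells seeded at 10⁶ per well in RPMI-1640 with 10% FBS. Wells washed twice with ice-cold PBS, cells trypsinized 5 min at 37°C, then gamma counted. Uptake given as cpm per million cells, in triplicate.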

[3] = Biodistribution in nude mouse assessed as accumulation in muscle tissue at 100 uCi, iv measured for 60 mins by PET imaging analysis; format: ADME, organism-based; conditions: in vivo, 1 h; method in brief: as §1
[4] = Biodistribution in nude mouse assessed as accumulation in kidney tissue at 100 uCi, iv measured for 5 mins by PET imaging analysis; format: ADME, organism-based; conditions: in vivo; method in brief: as §1
[5] = Lipophilicity, log D of the compound in octanol/pH 7.4 PBS vortex at 1 uCi for 5 mins and repeated for 4 times by gamma counter method; format: physicochemical; conditions: octanol/water, pH 7.4, 5 min
Method in brief: (§2)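 Vortexed 5 min, repeated four times, then centrifuged 2×5 min at 4000 rpm, 4°C. Value taken from the ratio of octanol to aqueous activity.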

[6] = Biodistribution in nude mouse assessed as accumulation in kidney tissue at 100 uCi, iv measured for 10 mins by PET imaging analysis; format: ADME, organism-based; conditions: in vivo; method in brief: as §1
[7] = Biodistribution in nude mouse assessed as accumulation in brain tissue at 100 uCi, iv measured for 5 mins by PET imaging analysis; format: ADME, organism-based; conditions: in vivo; method in brief: as §1
[8] = Biodistribution in nude mouse assessed as accumulation in liver tissue at 100 uCi, iv measured for 5 mins by PET imaging analysis; format: ADME, organism-based; conditions: in vivo; method in brief: as §1
[9] = Biodistribution in nude mouse assessed as accumulation in kidney tissue at 100 uCi, iv measured for 30 mins by PET imaging analysis; format: ADME, organism-based; conditions: in vivo, 0.5 h; method in brief: as §1
[10] = Biodistribution in nude mouse assessed as accumulation in muscle tissue at 100 uCi, iv measured for 10 mins by PET imaging analysis; format: ADME, organism-based; conditions: in vivo; method in brief: as §1
[11] = Biodistribution in nude mouse assessed as accumulation in heart tissue at 100 uCi, iv measured for 5 mins by PET imaging analysis; format: ADME, organism-based; conditions: in vivo; method in brief: as §1
[12] = Biodistribution in nude mouse assessed as accumulation in brain tissue at 100 uCi, iv measured for 10 mins by PET imaging analysis; format: ADME, organism-based; conditions: in vivo; method in brief: as §1
[13] = Biodistribution in nude mouse assessed as accumulation in muscle tissue at 100 uCi, iv measured for 30 mins by PET imaging analysis; format: ADME, organism-based; conditions: in vivo, 0.5 h; method in brief: as §1
[14] = Octanol/water partition coefficient, logP of compound at 1 uCi vortex for 5 mins and repeated for 4 times by gamma counter method; format: physicochemical; method in brief: as §2
[15] = Biodistribution in nude mouse assessed as accumulation in brain tissue at 100 uCi, iv measured for 30 mins by PET imaging analysis; format: ADME, organism-based; conditions: in vivo, 0.5 h; method in brief: as §1
[16] = Biodistribution in nude mouse assessed as accumulation in heart tissue at 100 uCi, iv measured for 60 mins by PET imaging analysis; format: ADME, organism-based; conditions: in vivo, 1 h; method in brief: as §1
[17] = Biodistribution in nude mouse assessed as accumulation in liver tissue at 100 uCi, iv measured for 10 mins by PET imaging analysis; format: ADME, organism-based; conditions: in vivo; method in brief: as §1
[18] = Biodistribution in nude mouse assessed as accumulation in heart tissue at 100 uCi, iv measured for 30 mins by PET imaging analysis; format: ADME, organism-based; conditions: in vivo, 0.5 h; method in brief: as §1
[19] = Biodistribution in nude mouse assessed as accumulation in kidney tissue at 100 uCi, iv measured for 60 mins by PET imaging analysis; format: ADME, organism-based; conditions: in vivo, 1 h; method in brief: as §1
[20] = Biodistribution in nude mouse assessed as accumulation in liver tissue at 100 uCi, iv measured for 30 mins by PET imaging analysis; format: ADME, organism-based; conditions: in vivo, 0.5 h; method in brief: as §1
[21] = Biodistribution in nude mouse assessed as accumulation in liver tissue at 100 uCi, iv measured for 60 mins by PET imaging analysis; format: ADME, organism-based; conditions: in vivo, 1 h; method in brief: as §1
[22] = Biodistribution in nude mouse assessed as accumulation in muscle tissue at 100 uCi, iv measured for 5 mins by PET imaging analysis; format: ADME, organism-based; conditions: in vivo; method in brief: as §1
[23] = Biodistribution in nude mouse assessed as accumulation in heart tissue at 100 uCi, iv measured for 10 mins by PET imaging analysis; format: ADME, organism-based; conditions: in vivo; method in brief: as §1
[24] = Drug uptake in human H441 cells at 1 uCi incubated for 30 mins by radioactivity-based assay; format: ADME, cell-based; conditions: nci-h441, 0.5 h
Method in brief: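 Medium removed, two ice-cold PBS washes, trypsinised 5 min at 37°C, gamma counted. Uptake expressed as counts per minute per million cells; triplicate.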

In the case of `CCc1cc2c(cc1N1CCC(N3CCOCC3)CC1)C(C)(C)c1[nH]c3cc(C#N)ccc3c1C2=O` [ALECTINIB], the IC50 (NCI-H441) is reported as “Non-Toxic”.

Molecule `Cc1cc(Nc2ncc(Cl)c(Nc3ccccc3S(=O)(=O)C(C)C)n2)c(OC(C)C)cc1C1CCN(CCF)CC1` has an IC50 (NCI-H2228) of 24.2 µM.

With `C[C@@H](Oc1cc(-c2cnn(C3CCN(CCF)CC3)c2)cnc1N)c1c(Cl)ccc(F)c1Cl` the IC50 (NCI-H2228) was 7.5 µM.

In the case of `C[C@@H](Oc1cc(-c2cnn(C3CCN(CC[18F])CC3)c2)cnc1N)c1c(Cl)ccc(F)c1Cl`, the Drug uptake [1] is reported as 1.8 %ID/cc, the Drug uptake [2] is reported as “Active” and the Drug uptake [3] is reported as 1.2 %ID/cc.

With `Cc1cc(Nc2ncc(Cl)c(Nc3ccccc3S(=O)(=O)C(C)C)n2)c(OC(C)C)cc1C1CCN(CC[18F])CC1` the Drug uptake [4] was 20.2 %ID/cc, the logD [5] was 1.51 and the Drug uptake [6] was 18.2 %ID/cc. For the same molecule, the Drug uptake [7] was 6.6 %ID/cc, the Drug uptake [8] was 16.8 %ID/cc and the Drug uptake [9] was 7.2 %ID/cc. It also gave a Drug uptake [10] of 3.9 %ID/cc, a Drug uptake [11] of 9.1 %ID/cc and a Drug uptake [12] of 6.5 %ID/cc. It also gave a Drug uptake [13] of 2.4 %ID/cc, a logP [14] of 0.97 and a Drug uptake [15] of 4.6 %ID/cc. The Drug uptake [16] was 2.6 %ID/cc, the Drug uptake [1] was 4 %ID/cc and the Drug uptake [2] was “Active”. The Drug uptake [17] was 17.9 %ID/cc, the Drug uptake [18] was 3.1 %ID/cc and the Drug uptake [19] was 5.7 %ID/cc. For the same molecule, the Drug uptake [20] was 9.5 %ID/cc, the Drug uptake [21] was 6.4 %ID/cc and the Drug uptake [3] was 2.1 %ID/cc. The Drug uptake [22] was 3.6 %ID/cc and the Drug uptake [23] was 7 %ID/cc.

With `CCc1cc2c(cc1N1CCC(N3CCOCC3)CC1)C(C)(C)c1c(c3ccc(C#N)cc3n1CCF)C2=O` the IC50 (NCI-H2228) was 0.01 µM and the IC50 (NCI-H441) was “Non-Toxic”.

With `CCc1cc2c(cc1N1CCC(N3CCOCC3)CC1)C(C)(C)c1c(c3ccc(C#N)cc3n1CC[18F])C2=O` the Drug uptake [24] was “Active”.
